From ChEMBL document CHEMBL3596088, “Deepening the Topology of the Translocator Protein Binding Site by Novel N,N-Dialkyl-2-arylindol-3-ylglyoxylamides” (J Med Chem, 2015)

Tests used:
Translocator protein = Translocator protein (Rattus norvegicus, UniProt P16257); assay: Inhibition of [3H]PK11195 binding to TSPO in rat kidney mitochondrial membranes; assay type: cell membranes
Rattus norvegicus = species: Rattus norvegicus; assay: Inhibition of [3H]flumazenil binding to benzodiazepine receptor in rat cerebral cortex membranes at 10 uM incubated for 90 mins; assay type: cell membranes; conditions: Membrane
Procedure, shortened: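 Crude rat cerebral cortex membrane fraction from differential centrifugation, washed to remove endogenous GABA. Incubated with 0.4 nM [3H]Ro15-1788 (flumazenil) for 90 min at 0 °C in 50 mM Tris-citrate, pH 7.4. Test compound at 10 μM; result given as percent inhibition of binding.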

Translocator protein, sequence (P16257 whole entry, looked up): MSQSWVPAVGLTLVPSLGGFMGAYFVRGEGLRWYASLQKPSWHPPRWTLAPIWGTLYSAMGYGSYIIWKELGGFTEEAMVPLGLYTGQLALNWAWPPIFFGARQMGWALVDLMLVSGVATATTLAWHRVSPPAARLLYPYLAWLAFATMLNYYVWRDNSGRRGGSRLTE

CCCN(CCC)C(=O)C(=O)c1c(-c2ccsc2)[nH]c2ccccc12
Ki (Translocator protein): 1.2 nM
inhibition (Rattus norvegicus): 0%

CCCCCCN(CCCCCC)C(=O)C(=O)c1c(-c2ccc(C(=O)O)cc2)[nH]c2ccccc12
Ki (Translocator protein): 184 nM
inhibition (Rattus norvegicus): 0%

CCCCCCN(CCCCCC)C(=O)C(=O)c1c(-c2ccc(O)cc2)[nH]c2ccccc12
Ki (Translocator protein): 6.3 nM
inhibition (Rattus norvegicus): 0%

CCCCN(CCCC)C(=O)C(=O)c1c(-c2ccc(OC)cc2)[nH]c2ccccc12
Ki (Translocator protein): 20.3 nM
inhibition (Rattus norvegicus): 0%

CCCN(CCC)C(=O)C(=O)c1c(-c2ccc(OC)cc2)[nH]c2ccccc12
Ki (Translocator protein): 5.8 nM
inhibition (Rattus norvegicus): 0%

CCCN(CCC)C(=O)C(=O)c1c(-c2ccc(-c3ccccc3)cc2)[nH]c2ccccc12
Ki (Translocator protein): 0.53 nM
inhibition (Rattus norvegicus): 0%

CCCCN(CCCC)C(=O)C(=O)c1c(-c2ccc(O)cc2)[nH]c2ccccc12
Ki (Translocator protein): 25.7 nM
inhibition (Rattus norvegicus): 0%

CCCN(CCC)C(=O)C(=O)c1c(-c2ccc(C(=O)OC)cc2)[nH]c2ccccc12
Ki (Translocator protein): 3.1 nM
inhibition (Rattus norvegicus): 0%

CCCCCCN(CCCCCC)C(=O)C(=O)c1c(-c2ccc(-c3ccccc3)cc2)[nH]c2ccccc12
Ki (Translocator protein): 1.8 nM
inhibition (Rattus norvegicus): 0%

CCCCN(C)C(=O)C(=O)c1c(-c2ccc3ccccc3c2)[nH]c2ccccc12
Ki (Translocator protein): 0.56 nM
inhibition (Rattus norvegicus): 0%

CCCCN(CCCC)C(=O)C(=O)c1c(-c2ccsc2)[nH]c2ccccc12
Ki (Translocator protein): 2.8 nM
inhibition (Rattus norvegicus): 0%

CCCCN(CC)C(=O)C(=O)c1c(-c2ccc3ccccc3c2)[nH]c2ccccc12
Ki (Translocator protein): 0.51 nM
inhibition (Rattus norvegicus): 0%

CCCN(CCC)C(=O)C(=O)c1c(-c2ccc3ccccc3c2)[nH]c2ccccc12
inhibition (Rattus norvegicus): 0%

CCCCCN(C)C(=O)C(=O)c1c(-c2ccc3ccccc3c2)[nH]c2ccccc12
Ki (Translocator protein): 0.37 nM
inhibition (Rattus norvegicus): 0%

CCCN(CCC)C(=O)C(=O)c1c(-c2ccc(C(=O)O)cc2)[nH]c2ccccc12
Ki (Translocator protein): 343 nM
inhibition (Rattus norvegicus): 0%

CCCCN(CCCC)C(=O)C(=O)c1c(-c2ccc(C(=O)OC)cc2)[nH]c2ccccc12
Ki (Translocator protein): 2.7 nM
inhibition (Rattus norvegicus): 0%

CCCCN(CCCC)C(=O)C(=O)c1c(-c2ccc(-c3ccccc3)cc2)[nH]c2ccccc12
Ki (Translocator protein): 5.5 nM
inhibition (Rattus norvegicus): 0%

CCCCCCN(CCCCCC)C(=O)C(=O)c1c(-c2ccsc2)[nH]c2ccccc12
Ki (Translocator protein): 0.89 nM
inhibition (Rattus norvegicus): 0%

CCCN(CCC)C(=O)C(=O)c1c(-c2ccc(N)cc2)[nH]c2ccccc12
Ki (Translocator protein): 44.4 nM
inhibition (Rattus norvegicus): 0%

CCCCCCN(CCCCCC)C(=O)C(=O)c1c(-c2ccc(OC)cc2)[nH]c2ccccc12
Ki (Translocator protein): 4 nM
inhibition (Rattus norvegicus): 0%

CCCCCCN(CCCCCC)C(=O)C(=O)c1c(-c2ccc(N)cc2)[nH]c2ccccc12
Ki (Translocator protein): 4.2 nM
inhibition (Rattus norvegicus): 0%

CCCCN(CCCC)C(=O)C(=O)c1c(-c2ccc(C(=O)O)cc2)[nH]c2ccccc12
Ki (Translocator protein): 406 nM
inhibition (Rattus norvegicus): 0%

CCCCCCN(CCCCCC)C(=O)C(=O)c1c(-c2ccc(C(=O)OC)cc2)[nH]c2ccccc12
Ki (Translocator protein): 3.3 nM
inhibition (Rattus norvegicus): 0%

CN1C(=O)CN=C(c2ccc(Cl)cc2)c2cc(Cl)ccc21
inhibition (Rattus norvegicus): 0%

CCCCN(CCCC)C(=O)C(=O)c1c(-c2ccc(N)cc2)[nH]c2ccccc12
Ki (Translocator protein): 133 nM
inhibition (Rattus norvegicus): 0%

CCCCN(CCCC)C(=O)C(=O)c1c(-c2ccc3ccccc3c2)[nH]c2ccccc12
Ki (Translocator protein): 0.54 nM
inhibition (Rattus norvegicus): 0%

CCCCCCN(CCCCCC)C(=O)C(=O)c1c(-c2ccc3ccccc3c2)[nH]c2ccccc12
Ki (Translocator protein): 0.52 nM
inhibition (Rattus norvegicus): 0%

CCCN(CCC)C(=O)C(=O)c1c(-c2ccc(O)cc2)[nH]c2ccccc12
Ki (Translocator protein): 16.1 nM
inhibition (Rattus norvegicus): 0%

CCC(C)N(C)C(=O)c1cc2ccccc2c(-c2ccccc2Cl)n1 (configuration not stated)
inhibition (Rattus norvegicus): 0%

CCN(Cc1ccccc1)C(=O)C(=O)c1c(-c2ccc3ccccc3c2)[nH]c2ccccc12
Ki (Translocator protein): 0.51 nM
inhibition (Rattus norvegicus): 0%
